Activity calls are given as the source filed them. The calls are words filed in the database; no cut-off is given here.
Key:
[1] = biological target: T1, Zinc finger protein GLI1 (Homo sapiens) (UniProt P08151); assay: Inhibition of exogenously transfected human Gli1-mediated transcriptional activity in mouse C3H10T1/2 cells at 20 uM after 24 hrs by luciferase reporter gene assay; assay type: cell-based; conditions: C3H 10T1/2
T1 sequence (whole entry): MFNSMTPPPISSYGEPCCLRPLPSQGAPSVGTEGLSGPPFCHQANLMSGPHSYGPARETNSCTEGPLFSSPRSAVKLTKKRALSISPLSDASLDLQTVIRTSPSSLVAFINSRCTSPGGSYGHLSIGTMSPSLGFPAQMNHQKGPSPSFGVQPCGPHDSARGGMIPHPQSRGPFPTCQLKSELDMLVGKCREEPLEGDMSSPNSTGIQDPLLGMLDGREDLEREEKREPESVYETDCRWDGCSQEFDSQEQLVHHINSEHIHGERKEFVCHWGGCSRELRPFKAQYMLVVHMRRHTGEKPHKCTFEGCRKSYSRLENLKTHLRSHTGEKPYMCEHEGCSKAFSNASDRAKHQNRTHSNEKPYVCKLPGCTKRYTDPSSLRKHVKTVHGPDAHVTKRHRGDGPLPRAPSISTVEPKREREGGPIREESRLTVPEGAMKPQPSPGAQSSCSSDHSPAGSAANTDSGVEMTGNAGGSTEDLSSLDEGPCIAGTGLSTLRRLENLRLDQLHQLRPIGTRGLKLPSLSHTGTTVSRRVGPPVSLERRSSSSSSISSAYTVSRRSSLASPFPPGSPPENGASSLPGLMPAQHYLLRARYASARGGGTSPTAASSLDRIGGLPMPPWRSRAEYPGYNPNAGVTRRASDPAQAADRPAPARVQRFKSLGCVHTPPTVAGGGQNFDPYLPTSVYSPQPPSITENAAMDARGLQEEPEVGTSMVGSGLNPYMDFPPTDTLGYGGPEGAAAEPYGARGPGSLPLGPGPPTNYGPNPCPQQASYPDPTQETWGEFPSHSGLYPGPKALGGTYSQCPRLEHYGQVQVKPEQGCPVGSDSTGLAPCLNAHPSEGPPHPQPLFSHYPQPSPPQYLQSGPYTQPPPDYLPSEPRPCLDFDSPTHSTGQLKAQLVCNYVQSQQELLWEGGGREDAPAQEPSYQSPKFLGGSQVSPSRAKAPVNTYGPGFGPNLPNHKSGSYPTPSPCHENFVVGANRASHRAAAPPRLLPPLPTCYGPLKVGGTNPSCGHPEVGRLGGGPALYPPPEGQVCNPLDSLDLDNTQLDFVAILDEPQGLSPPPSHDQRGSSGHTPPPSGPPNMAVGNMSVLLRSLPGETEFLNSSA
Summary of the method: (§1)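 They were replated 18 h later, given compound or DMSO 6 h after plating, and exposed for 24 h at 37 °C, 5% CO2. Lysate was read by dual luciferase as firefly/Renilla, triplicate, DMSO = 0%. IC50 came from curve fitting.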

[2] = biological target: T1, Zinc finger protein GLI1 (Homo sapiens); assay: Inhibition of exogenously transfected human Gli1-mediated transcriptional activity in mouse C3H10T1/2 cells at 40 uM after 24 hrs by luciferase reporter gene assay; assay type: cell-based; conditions: C3H 10T1/2; summary of the method: as §1
[3] = test system: SJRH30; assay: Cytotoxicity against human Rh30 cells at 40 uM/well after 68 hrs by alamar blue assay; assay type: functional, cell-based
Summary of the method: (§2)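 Cells plated in appropriate medium 24 h before compound. A 10 mM DMSO stock was diluted in EMEM to 160 µM (4×) and added in triplicate to a final 40 µM. Incubated 68 h at 37 °C, then Alamar Blue for 4 h at 37 °C. Fluorescence read at ex 510/em 590 nm. Viability taken relative to DMSO control wells.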

[4] = test system: MDA-MB-231; assay: Cytotoxicity against human MDA-MB-231 cells at 40 uM/well after 68 hrs by alamar blue assay; assay type: functional, cell-based; summary of the method: as §2
[5] = test system: Daoy; assay: Cytotoxicity against human DaOY cells at 40 uM/well after 68 hrs by alamar blue assay; assay type: functional, cell-based; summary of the method: as §2
[6] = test system: DU-145; assay: Cytotoxicity against human DU145 cells at 40 uM/well after 68 hrs by alamar blue assay; assay type: functional, cell-based; summary of the method: as §2
[7] = test system: Raji; assay: Cytotoxicity against human Raji cells at 40 uM/well after 68 hrs by alamar blue assay; assay type: functional, cell-based; summary of the method: as §2
[8] = test system: HepG2; assay: Cytotoxicity against human HepG2 cells at 40 uM/well after 68 hrs by alamar blue assay; assay type: functional, cell-based; summary of the method: as §2
[9] = test system: LN-229; assay: Cytotoxicity against human LN229 cells at 40 uM/well after 68 hrs by alamar blue assay; assay type: functional, cell-based; summary of the method: as §2
[10] = test system: BJ; assay: Cytotoxicity against human TERT-immortalized human BJ cells at 40 uM/well after 68 hrs by alamar blue assay; assay type: cell-based; summary of the method: as §2

SMILES | inhibition [1] | inhibition [2] | Activity [3] | Activity [4] | Activity [5] | Activity [6] | Activity [7] | Activity [8] | Activity [9] | Activity [10]
COc1ccc(C(=O)NC[C@@H](C)c2cccc(C(=O)c3ccccc3)c2)cc1 | Active | Active | Active | Active | Active | Active | Active | inactive | inactive | Non-toxic
C[C@H](C(=O)NCCc1ccccc1O)c1cccc(C(=O)c2ccccc2)c1 | Active |  | Active | Active | Active | Active | Active | inactive | inactive | Non-toxic
COc1ccccc1CCNC(=O)[C@@H](C)c1cccc(C(=O)c2ccccc2)c1 | Active | Active | Active | Active | Active | Active | Active | inactive | inactive | Non-toxic
COc1ccc(CCNC(=O)[C@@H](C)c2cccc(C(=O)c3ccccc3)c2)cc1O | Active | Active | Active | Active | Active | Active | Active | inactive | inactive | Non-toxic
COc1ccc(CCNC(=O)[C@@H](C)c2cccc(C(=O)c3ccccc3)c2)cc1 | Active | Active | Active | Active | Active | Active | Active | inactive | inactive | Non-toxic
C[C@H](COC(=O)NCCc1ccc(O)cc1)c1cccc(C(=O)c2ccccc2)c1 | Active | Active | Active | Active | Active | Active | Active | inactive | inactive | Non-toxic
C[C@H](C(=O)NCCc1ccccc1)c1cccc(C(=O)c2ccccc2)c1 | Active | Active | Active | Active | Active | Active | Active | inactive | inactive | Non-toxic
C[C@H](COC(=O)Nc1ccc(O)cc1)c1cccc(C(=O)c2ccccc2)c1 | Active | Active | Active | Active | Active | Active | Active | inactive | inactive | Non-toxic
C[C@H](CNC(=O)CCc1ccc(O)cc1)c1cccc(C(=O)c2ccccc2)c1 | Active | Active | Active | Active | Active | Active | Active | inactive | inactive | Non-toxic
COc1ccc2cc([C@H](C)C(=O)NCCc3ccc(O)cc3)ccc2c1 | Active | Active | Active | Active | Active | Active | Active | inactive | inactive | Non-toxic
COc1ccc2[nH]cc(CC(=O)NCCc3ccc(O)cc3)c2c1 |  |  | Active | Active | Active | Active | Active | inactive | inactive | Non-toxic
COc1cc(CCNC(=O)[C@@H](C)c2cccc(C(=O)c3ccccc3)c2)ccc1O | Active | Active | Active | Active | Active | Active | Active | inactive | inactive | Non-toxic
O=C(Cc1ccccc1Oc1ccccc1)NCCc1ccc(O)cc1 |  |  | Active | Active | Active | Active | Active | inactive | inactive | Non-toxic
O=C(Cc1cccc(Oc2ccccc2)c1)NCCc1ccc(O)cc1 |  |  | Active | Active | Active | Active | Active | inactive | inactive | Non-toxic
CC(C(=O)NCCc1ccc(O)cc1)c1cccc(C(=O)c2ccccc2)c1 (racemic) |  |  | Active | Active | Active | Active | Active | inactive | inactive | Non-toxic
C[C@H](C(=O)NCCc1ccc(O)cc1)c1cccc(Cc2ccccc2)c1 |  |  | Active | Active | Active | Active | Active | inactive | inactive | Non-toxic
O=C(Cc1ccc(Oc2ccccc2)cc1)NCCc1ccc(O)cc1 |  |  | Active | Active | Active | Active | Active | inactive | inactive | Non-toxic
COc1ccc2cc([C@@H](C)C(=O)NCCc3ccc(O)cc3)ccc2c1 |  |  | Active | Active | Active | Active | Active | inactive | inactive | Non-toxic
CC(C)Cc1ccc(C(C)C(=O)NCCc2ccc(O)cc2)cc1 (stereo unspecified) |  |  | Active | Active | Active | Active | Active | inactive | inactive | Non-toxic
C[C@H](C(=O)NCCc1ccc(O)cc1)c1cccc(C(O)c2ccccc2)c1 (stereo partly specified) |  |  | Active | Active | Active | Active | Active | inactive | inactive | Non-toxic
